Five compounds from ChEMBL document CHEMBL3576763, “Synthesis and Biological Activities of 5-Thio-α-GalCers” (2015) can be followed below.

Calls of active or inactive are those of the source. The rule behind the calls is not given here.

Assay [1] relates to Mus musculus. As to the kind of experiment: Immunostimulatory activity in B6 mouse assessed as induction of IL-4 production in serum at 100 ug/kg, ip measured up to 12 hrs by ELISA. It counts as functional, organism-based. In a few lines:
(§1)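 Glycolipid given intraperitoneally to B6 mice at 100 μg/kg. Serum IFN-γ and IL-4 measured at several time points after injection. Two mice per group, each mouse's serum assayed individually at each time.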

The test system of assay [2] is Mus musculus. The assay is described as follows: Immunostimulatory activity in B6 mouse assessed as induction of IFN-gamma production in serum at 100 ug/kg, ip after 24 hrs by ELISA. It counts as functional. In a few lines:
as §1

Assay [3] concerns Mus musculus. The assay is described as follows: Immunostimulatory activity in B6 mouse assessed as induction of IL-4 production in serum at 100 ug/kg, ip measured after 12 hrs by ELISA. It counts as functional, organism-based. The method in brief:
as §1

Assay [4] deals with iNKT. As to the kind of experiment: Immunostimulatory activity in B6 mouse iNKT cells assessed as induction of IFN-gamma production at 1000 ng/ml incubated for 16 hrs followed by brefeldin A addition measured after 2 hrs by flow cytometric analysis (reference value: 0.6%). It counts as functional. The method in brief: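 Mouse splenocytes stimulated with glycolipid in vitro; IFN-γ measured in cells gated as CD3+DX5+CD1d tetramer+ NKT cells. Control cells held in complete 1640 medium only; PMA plus ionomycin used as positive control.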
For orientation: A flow cytometer gives signals particle by particle.

Assay [5] relates to iNKT. The assay is described as follows: Immunostimulatory activity in B6 mouse iNKT cells assessed as induction of IFN-gamma production incubated for 16 hrs followed by brefeldin A addition measured after 2 hrs by flow cytometric analysis in presence of ionomycin (reference value: 0.6%). It counts as functional.
In assay [6] the test system is Mus musculus. The assay is described as follows: Immunostimulatory activity in B6 mouse assessed as induction of IFN-gamma production in serum at 100 ug/kg, ip by ELISA. It is filed as functional, organism-based. In a few lines:
as §1

In assay [7] the test system is Mus musculus. The assay is described as follows: Immunostimulatory activity in B6 mouse assessed as induction of IL-4 production in serum at 100 ug/kg, ip measured at 3 hrs by ELISA. It counts as functional, organism-based. In a few lines:
as §1
(In general: ELISA stands for enzyme-linked immunosorbent assay.)

For assay [8], the system named is Mus musculus. As to the kind of experiment: Immunostimulatory activity in B6 mouse assessed as induction of IFN-gamma production in serum at 100 ug/kg, ip measured at 6 to 24 hrs by ELISA. It counts as functional. The method in brief: as §1

With `CCCCCCCCCCCCCCCCCCCCCCCCCC(=O)N[C@@H](CO[C@H]1S[C@H](CO)[C@H](O)[C@H](O)[C@H]1O)[C@H](O)[C@H](O)CCCCCCCCCCCCCC`, the outcome with Mus musculus [1] was Active. The values for the Activity with Mus musculus [2] and in the assay on iNKT [4] were 1722 pg/mL and 8.5%, respectively. For the same compound, the outcome with Mus musculus [3] was inactive.

In the case of `CCCCCCCCCCCCCC(=O)O[C@@H]1[C@@H](C)[C@@]2(O)[C@@H](C=C(CO)C[C@]3(O)C(=O)C(C)=C[C@@H]23)[C@@H]2C(C)(C)[C@]12OC(C)=O` [PHORBOL MYRISTATE ACETATE], in the assay with iNKT [5], the Activity was determined as 8.5%.

`CCCCCCCCCCCCCC[C@@H](O)[C@@H](O)[C@H](CO[C@H]1S[C@H](CO)[C@H](O)[C@H](O)[C@H]1O)NC(=O)CCCCCCC`: the result in the assay with Mus musculus [6] and in the assay on Mus musculus [3] was inactive. For the same compound, the Activity with iNKT [4] turned out to be 1.4%.

Consider `CCCCCCCCCCCCCCCCCCCCCCCCCC(=O)N[C@@H](CO[C@H]1O[C@H](CO)[C@H](O)[C@H](O)[C@H]1O)[C@H](O)[C@H](O)CCCCCCCCCCCCCC` [RGI-7000], for which the result with Mus musculus [7] was Active. Besides, the results for the Activity in the assay on Mus musculus [8] and with iNKT [4] were 2127 pg/mL and 4.1%, respectively.

With `CCCCCCCCCCCCCC[C@@H](O)[C@@H](O)[C@H](CO[C@H]1S[C@H](CO)[C@H](O)[C@H](O)[C@H]1O)NC(=O)CCCCCCCCCCCCC`, the result in the assay on Mus musculus [6] was Active. Also, the result with Mus musculus [1] and with Mus musculus [3] was inactive. Also, in the assay on iNKT [4], the Activity is recorded as 6%.
